T1: Nitric oxide synthase, inducible (Mus musculus) (UniProt P29477)
T1 sequence (whole entry): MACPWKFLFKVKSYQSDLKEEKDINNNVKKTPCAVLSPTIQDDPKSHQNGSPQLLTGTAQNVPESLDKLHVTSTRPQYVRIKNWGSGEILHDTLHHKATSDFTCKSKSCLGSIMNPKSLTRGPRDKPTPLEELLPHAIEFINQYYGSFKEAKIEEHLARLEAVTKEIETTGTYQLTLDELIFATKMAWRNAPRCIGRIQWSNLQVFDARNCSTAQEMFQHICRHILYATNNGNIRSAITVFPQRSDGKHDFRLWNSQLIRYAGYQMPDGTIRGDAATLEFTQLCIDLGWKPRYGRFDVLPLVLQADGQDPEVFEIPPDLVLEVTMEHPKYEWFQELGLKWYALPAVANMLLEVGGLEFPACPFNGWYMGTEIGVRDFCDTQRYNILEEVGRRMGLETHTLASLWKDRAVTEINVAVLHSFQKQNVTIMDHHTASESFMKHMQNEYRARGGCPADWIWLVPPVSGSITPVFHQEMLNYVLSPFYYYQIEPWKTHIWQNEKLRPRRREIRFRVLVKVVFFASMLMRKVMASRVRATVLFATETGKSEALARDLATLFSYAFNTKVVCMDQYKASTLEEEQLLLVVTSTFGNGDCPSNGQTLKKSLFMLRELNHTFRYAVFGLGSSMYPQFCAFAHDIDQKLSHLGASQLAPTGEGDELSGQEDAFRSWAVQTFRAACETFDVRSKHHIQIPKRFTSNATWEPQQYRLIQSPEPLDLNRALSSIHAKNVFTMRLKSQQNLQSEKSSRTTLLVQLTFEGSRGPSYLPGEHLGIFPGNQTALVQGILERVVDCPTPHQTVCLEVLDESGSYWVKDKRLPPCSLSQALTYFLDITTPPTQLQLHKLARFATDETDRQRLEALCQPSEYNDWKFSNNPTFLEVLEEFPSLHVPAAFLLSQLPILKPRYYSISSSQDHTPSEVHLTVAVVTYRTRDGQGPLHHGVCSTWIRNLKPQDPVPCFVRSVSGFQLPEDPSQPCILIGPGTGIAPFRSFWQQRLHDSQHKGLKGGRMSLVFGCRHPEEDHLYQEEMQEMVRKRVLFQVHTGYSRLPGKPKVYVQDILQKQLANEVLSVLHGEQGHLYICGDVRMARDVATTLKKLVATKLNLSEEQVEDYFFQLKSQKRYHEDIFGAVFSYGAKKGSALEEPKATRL

T2: Nitric oxide synthase 3 (Homo sapiens) (UniProt P29474)
T2 sequence (whole entry): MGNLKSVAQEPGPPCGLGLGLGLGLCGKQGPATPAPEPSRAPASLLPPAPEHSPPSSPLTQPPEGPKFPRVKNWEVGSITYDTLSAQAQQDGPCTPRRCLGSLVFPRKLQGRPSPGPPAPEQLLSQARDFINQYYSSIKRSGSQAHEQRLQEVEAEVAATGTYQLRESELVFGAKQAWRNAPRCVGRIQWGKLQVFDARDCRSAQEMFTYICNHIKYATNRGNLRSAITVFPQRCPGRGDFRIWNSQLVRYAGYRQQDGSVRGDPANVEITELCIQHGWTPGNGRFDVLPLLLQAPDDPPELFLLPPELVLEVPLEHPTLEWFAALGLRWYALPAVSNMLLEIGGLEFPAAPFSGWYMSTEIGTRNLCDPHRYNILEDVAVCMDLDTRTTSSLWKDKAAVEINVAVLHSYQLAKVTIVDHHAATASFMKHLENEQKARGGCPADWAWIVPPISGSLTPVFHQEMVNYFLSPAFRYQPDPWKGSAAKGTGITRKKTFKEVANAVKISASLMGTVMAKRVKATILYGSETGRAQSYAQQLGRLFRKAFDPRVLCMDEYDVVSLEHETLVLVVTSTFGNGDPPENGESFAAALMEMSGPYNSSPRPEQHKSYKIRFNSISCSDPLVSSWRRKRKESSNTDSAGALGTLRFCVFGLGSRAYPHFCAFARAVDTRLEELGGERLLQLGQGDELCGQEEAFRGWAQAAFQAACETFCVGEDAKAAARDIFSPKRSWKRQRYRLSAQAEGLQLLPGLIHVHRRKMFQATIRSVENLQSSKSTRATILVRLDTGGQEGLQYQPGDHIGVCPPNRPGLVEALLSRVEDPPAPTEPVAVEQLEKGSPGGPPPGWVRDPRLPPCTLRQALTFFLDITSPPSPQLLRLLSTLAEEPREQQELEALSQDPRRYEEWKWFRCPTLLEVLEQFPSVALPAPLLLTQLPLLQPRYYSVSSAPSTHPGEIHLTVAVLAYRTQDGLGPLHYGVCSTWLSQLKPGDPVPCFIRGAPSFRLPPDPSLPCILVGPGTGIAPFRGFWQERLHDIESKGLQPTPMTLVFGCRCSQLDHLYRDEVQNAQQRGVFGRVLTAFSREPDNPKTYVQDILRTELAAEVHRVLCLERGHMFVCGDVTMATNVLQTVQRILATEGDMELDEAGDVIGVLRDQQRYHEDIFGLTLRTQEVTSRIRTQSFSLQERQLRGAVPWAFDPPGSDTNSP


Columns and labels:
Type in all cases: functional
[1] = target: T1, Nitric oxide synthase, inducible (Mus musculus); assay: (§1) Compound was evaluated for the kinetic constants for Nitric Oxide formation from oxidation by NOS II
How it was run: (§2)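 Recombinant purified NOS II was run in the hemoglobin assay at 37 °C in 50 mM HEPES pH 7.4 with NADPH, BH4, SOD, catalase and DTT, over varying substrate concentrations. Initial NO-formation rates gave saturation kinetics. Km (μM) and kcat (min⁻¹) were derived from Lineweaver-Burk plots, and kcat/Km is expressed in μM⁻¹ min⁻¹.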

[2] = target: T1, Nitric oxide synthase, inducible (Mus musculus); assay: Formation of Nitric Oxide by Nitric Oxide synthase II(% relative to NOHA)
How it was run: (§3)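 Purified recombinant NOS (5–50 nM) at 37 °C in 50 mM HEPES pH 7.4 with 1 mM test compound, 1 mM NADPH, 100 μM BH4, 100 U/mL SOD, 100 U/mL catalase, 12–15 μM oxyhemoglobin and 5 mM DTT. NOS I and NOS III runs also contained 1 mM CaCl2 and 10 μg/mL calmodulin. NO was read spectrophotometrically as oxyhemoglobin-to-methemoglobin conversion. Initial rates are given as % of the NOHA rate.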

[3] = target: Nitric oxide synthase 1 (Homo sapiens) (UniProt P29475); assay: Formation of Nitric Oxide by Nitric Oxide synthase I(% relative to NOHA); how it was run: as §3
[4] = Ratio between Km (uM) and Kcat (1/min) was determined; how it was run: as §2
[5] = target: T2, Nitric oxide synthase 3 (Homo sapiens); assay: Formation of Nitric Oxide by Nitric Oxide synthase III(% relative to NOHA); how it was run: as §3
[6] = substrate: CCCCC/N=C(/N)NO; assay: as §1; how it was run: as §2
[7] = substrate: CCCCN/C(N)=N/O; assay: as §1; how it was run: as §2
[8] = substrate: N/C(=N/CCCC(N)C(=O)O)NO; assay: as §1; how it was run: as §2
[9] = substrate: N/C(=N/CCCCC(N)C(=O)O)NO; assay: as §1; how it was run: as §2
[10] = substrate: N=C(NO)Nc1ccc(Cl)cc1; assay: as §1; how it was run: as §2

Sequence of Nitric oxide synthase 1 (Homo sapiens) (P29475 whole entry): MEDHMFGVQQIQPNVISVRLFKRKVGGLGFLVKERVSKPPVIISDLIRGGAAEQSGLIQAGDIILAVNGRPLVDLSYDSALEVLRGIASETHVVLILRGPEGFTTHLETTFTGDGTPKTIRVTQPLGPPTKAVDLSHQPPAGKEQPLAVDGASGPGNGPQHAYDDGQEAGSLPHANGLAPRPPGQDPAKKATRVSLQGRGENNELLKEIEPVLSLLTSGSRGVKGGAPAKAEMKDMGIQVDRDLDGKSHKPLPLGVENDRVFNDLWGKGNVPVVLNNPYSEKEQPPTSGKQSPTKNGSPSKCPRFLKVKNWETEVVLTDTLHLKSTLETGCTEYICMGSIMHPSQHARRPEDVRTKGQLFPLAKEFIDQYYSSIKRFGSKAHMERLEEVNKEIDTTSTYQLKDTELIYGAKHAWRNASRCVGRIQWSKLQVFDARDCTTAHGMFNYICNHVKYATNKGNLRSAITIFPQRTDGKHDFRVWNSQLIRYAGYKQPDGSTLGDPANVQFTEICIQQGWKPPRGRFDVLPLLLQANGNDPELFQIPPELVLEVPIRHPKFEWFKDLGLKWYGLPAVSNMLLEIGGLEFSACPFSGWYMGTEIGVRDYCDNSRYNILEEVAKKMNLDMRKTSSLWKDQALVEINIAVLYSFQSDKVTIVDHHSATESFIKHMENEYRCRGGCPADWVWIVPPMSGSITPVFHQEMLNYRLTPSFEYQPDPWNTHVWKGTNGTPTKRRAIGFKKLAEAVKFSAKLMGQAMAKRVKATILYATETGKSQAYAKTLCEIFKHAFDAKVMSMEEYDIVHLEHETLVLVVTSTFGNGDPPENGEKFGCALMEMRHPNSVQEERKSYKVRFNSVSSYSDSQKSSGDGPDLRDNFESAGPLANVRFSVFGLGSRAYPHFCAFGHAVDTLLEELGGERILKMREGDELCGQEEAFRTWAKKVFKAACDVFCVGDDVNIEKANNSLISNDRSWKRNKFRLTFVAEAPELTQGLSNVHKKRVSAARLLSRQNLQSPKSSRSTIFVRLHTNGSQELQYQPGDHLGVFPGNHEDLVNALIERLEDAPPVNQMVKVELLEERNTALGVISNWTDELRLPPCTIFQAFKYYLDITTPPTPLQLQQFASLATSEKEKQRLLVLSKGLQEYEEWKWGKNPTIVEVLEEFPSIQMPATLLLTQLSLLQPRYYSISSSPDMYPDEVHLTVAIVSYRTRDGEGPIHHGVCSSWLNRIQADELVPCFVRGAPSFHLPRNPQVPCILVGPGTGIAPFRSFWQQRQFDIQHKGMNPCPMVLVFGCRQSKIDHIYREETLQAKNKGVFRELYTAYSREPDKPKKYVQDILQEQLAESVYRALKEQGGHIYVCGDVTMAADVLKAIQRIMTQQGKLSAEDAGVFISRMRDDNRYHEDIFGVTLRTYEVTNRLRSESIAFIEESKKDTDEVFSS

Molecule	k cat [1]	Initial rates [2]	Initial rates [3]	k cat/Km [4]	Initial rates [5]	Km [6]	Km [7]	Km [8]	Km [9]	Km [10]
N/C(=N/CCCCC(N)C(=O)O)NO (stereo unspecified)	6.83 s⁻¹	55	82	46700 M⁻¹ s⁻¹	70	–	–	–	–	–
CCCCC/N=C(/N)NO	4.67 s⁻¹	25	34	15000 M⁻¹ s⁻¹	< 0.5	–	–	–	–	–
NCCCN/C(N)=N/O	–	< 0.5	< 0.5	–	< 0.5	–	–	–	–	–
CCC/N=C(/N)NO	–	15	36	–	41	–	–	–	–	–
N=C(NO)Nc1ccc(Cl)cc1	1.67 s⁻¹	–	–	3330 M⁻¹ s⁻¹	–	–	–	–	–	–
NC(=NCCCC(=O)O)NO	–	< 0.5	< 0.5	–	< 0.5	–	–	–	–	–
CCCCN/C(N)=N/O	5.33 s⁻¹	68	65	96700 M⁻¹ s⁻¹	41	–	–	–	–	–
NC(=NCCC(N)C(=O)O)NO (stereo unspecified)	–	< 0.5	< 0.5	–	< 0.5	–	–	–	–	–
N/C(=N/CCCC(N)C(=O)O)NO (stereo unspecified)	8 s⁻¹	100	100	200000 M⁻¹ s⁻¹	100	–	–	–	–	–
NCCCC/N=C(/N)NO	–	8	2	–	< 0.5	–	–	–	–	–
N/C(=N/CC(N)C(=O)O)NO (stereo unspecified)	–	< 0.5	< 0.5	–	< 0.5	–	–	–	–	–
N/C(=N/CCCCC(=O)O)NO	–	1	< 0.5	–	2	–	–	–	–	–
CCCCCC/N=C(/N)NO	–	1	2	–	< 0.5	–	–	–	–	–
Nitric oxide synthase, inducible (Mus musculus), P29477 (protein) MACPWKFLFKVKSYQSDLKEEKDINNNVKKTPCAVLSPTIQDDPKSHQNGSPQLLTGTAQNVPESLDKLHVTSTRPQYVRIKNWGSGEILHDTLHHKATSDFTCKSKSCLGSIMNPKSLTRGPRDKPTPLEELLPHAIEFINQYYGSFKEAKIEEHLARLEAVTKEIETTGTYQLTLDELIFATKMAWRNAPRCIGRIQWSNLQVFDARNCSTAQEMFQHICRHILYATNNGNIRSAITVFPQRSDGKHDFRLWNSQLIRYAGYQMPDGTIRGDAATLEFTQLCIDLGWKPRYGRFDVLPLVLQADGQDPEVFEIPPDLVLEVTMEHPKYEWFQELGLKWYALPAVANMLLEVGGLEFPACPFNGWYMGTEIGVRDFCDTQRYNILEEVGRRMGLETHTLASLWKDRAVTEINVAVLHSFQKQNVTIMDHHTASESFMKHMQNEYRARGGCPADWIWLVPPVSGSITPVFHQEMLNYVLSPFYYYQIEPWKTHIWQNEKLRPRRREIRFRVLVKVVFFASMLMRKVMASRVRATVLFATETGKSEALARDLATLFSYAFNTKVVCMDQYKASTLEEEQLLLVVTSTFGNGDCPSNGQTLKKSLFMLRELNHTFRYAVFGLGSSMYPQFCAFAHDIDQKLSHLGASQLAPTGEGDELSGQEDAFRSWAVQTFRAACETFDVRSKHHIQIPKRFTSNATWEPQQYRLIQSPEPLDLNRALSSIHAKNVFTMRLKSQQNLQSEKSSRTTLLVQLTFEGSRGPSYLPGEHLGIFPGNQTALVQGILERVVDCPTPHQTVCLEVLDESGSYWVKDKRLPPCSLSQALTYFLDITTPPTQLQLHKLARFATDETDRQRLEALCQPSEYNDWKFSNNPTFLEVLEEFPSLHVPAAFLLSQLPILKPRYYSISSSQDHTPSEVHLTVAVVTYRTRDGQGPLHHGVCSTWIRNLKPQDPVPCFVRSVSGFQLPEDPSQPCILIGPGTGIAPFRSFWQQRLHDSQHKGLKGGRMSLVFGCRHPEEDHLYQEEMQEMVRKRVLFQVHTGYSRLPGKPKVYVQDILQKQLANEVLSVLHGEQGHLYICGDVRMARDVATTLKKLVATKLNLSEEQVEDYFFQLKSQKRYHEDIFGAVFSYGAKKGSALEEPKATRL	–	–	–	–	–	310 µM	55 µM	40 µM	146 µM	500 µM

Reference: ChEMBL document CHEMBL1134763, “Oxidation of N(omega)-hydroxyarginine analogues by NO-synthase: the simple, non amino acid N-butyl N'-hydroxyguanidine is almost as efficient an NO precursor as N(omega)-hydroxyarginine” (J Med Chem, 2001)
